Drawing on ChEMBL document CHEMBL3244241, “Synthesis of cephalotaxine esters and correlation of their structures with antitumor activity” (J Med Chem, 1977), this text covers Activity and T/C for seven molecules.

For series [1], the system named is P388. The experiment in a line: Antitumor activity against mouse P388 cells allografted in DBA/2 mouse at 480 mg/kg/day, ip for 9 days. The series is classed as functional, organism-based. Summed up: (§1)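 P388 lymphocytic leukemia in DBA/2 mice; one intraperitoneal injection per day for 9 days. […] Injection vehicles were water + alcohol, saline + Tween 80, or aqueous 0.5% citric acid. Some tests were duplicated, and 30-day cures were recorded.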

Series [2] deals with Mus musculus. Description: Toxicity in DBA/2 mouse allografted with mouse P388 cells assessed as change in body weight at 20 mg/kg/day, ip for 9 days compound administered through water+acetone vehicle. The arrangement: route intraperitoneal. The settings on record: in vivo, 216 h. The series is classed as organism-based. Summed up: (§2)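 DBA/2 mice bearing P388 lymphocytic leukemia received one intraperitoneal injection per day for 9 days, given in the vehicle named for each test (water/alcohol-based, saline or saline + Tween 80). Toxicity was noted during dosing alongside survival scoring (T/C, treated versus control mean survival time).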

In series [3] the test system is P388. Description: Antitumor activity against mouse P388 cells allografted in DBA/2 mouse assessed as host survival at 20 mg/kg/day, ip for 9 days compound administered through water+acetone vehicle relative to control. The series is classed as functional. The settings on record: route intraperitoneal. Summed up:
(§3)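 P388 lymphocytic leukemia in DBA/2 mice. Dosing was one intraperitoneal injection per day for 9 days in the vehicle stated. […] Duplicate tests were run for some doses.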

In series [4] the test system is P388. The experiment in a line: Antitumor activity against mouse P388 cells allografted in DBA/2 mouse assessed as host survival at 20 mg/kg/day, ip for 9 days compound administered through water+alcohol+acetone vehicle relative to control. The series is classed as functional. Particulars: route intraperitoneal. In outline: as §3
Series [5] relates to Mus musculus. Description: Toxicity in DBA/2 mouse allografted with mouse P388 cells assessed as change in body weight at 80 mg/kg/day, ip for 9 days compound administered through water+alcohol+acetone vehicle. The series is classed as organism-based. Set-up: route intraperitoneal. Particulars: in vivo, 216 h. Summed up: as §2
Series [6] concerns P388. The experiment in a line: Antitumor activity against mouse P388 cells allografted in DBA/2 mouse assessed as host survival at 80 mg/kg/day, ip for 9 days compound administered through water+alcohol+acetone vehicle relative to control. The series is classed as functional. The settings on record: route intraperitoneal. Summed up:
as §3

The subject of series [7] is P388. The experiment in a line: Antitumor activity against mouse P388 cells allografted in DBA/2 mouse assessed as host survival at 40 mg/kg/day, ip for 9 days compound administered through water+alcohol+acetone vehicle relative to control. The series is classed as functional. The settings on record: route intraperitoneal. In outline:
as §3

For series [8], the system named is Mus musculus. The experiment in a line: Toxicity in DBA/2 mouse allografted with mouse P388 cells assessed as change in body weight at 10 mg/kg/day, ip for 9 days compound administered through water+alcohol+acetone vehicle. The series is classed as organism-based. Set-up: route intraperitoneal. The settings on record: in vivo, 216 h. In outline:
as §2

Series [9] concerns P388. The experiment in a line: Antitumor activity against mouse P388 cells allografted in DBA/2 mouse assessed as host survival at 4.4 mg/kg/day, ip for 9 days compound administered through water+alcohol vehicle relative to control. Particulars: route intraperitoneal. The series is classed as functional. In outline: as §3
Series [10] has as its system Mus musculus. The experiment in a line: Toxicity in DBA/2 mouse allografted with mouse P388 cells assessed as change in body weight at 4.4 mg/kg/day, ip for 9 days compound administered through water+alcohol vehicle. The series is classed as organism-based. Particulars: in vivo, 216 h. Set-up: route intraperitoneal. Summed up: as §2
The test system of series [11] is P388. The experiment in a line: Antitumor activity against mouse P388 cells allografted in DBA/2 mouse assessed as host survival at 10 mg/kg/day, ip for 9 days compound administered through water+alcohol+acetone vehicle relative to control. The series is classed as functional. Particulars: route intraperitoneal. In outline: as §3
Series [12] deals with P388. Description: Antitumor activity against mouse P388 cells allografted in DBA/2 mouse assessed as host survival at 1.9 mg/kg/day, ip for 9 days compound administered through water+alcohol vehicle relative to control. The series is classed as functional. The settings on record: route intraperitoneal. Summed up: as §3
Series [13] concerns Mus musculus. The experiment in a line: Toxicity in DBA/2 mouse allografted with mouse P388 cells assessed as change in body weight at 40 mg/kg/day, ip for 9 days compound administered through water+alcohol+acetone vehicle. The series is classed as organism-based. Set-up: route intraperitoneal. The settings on record: in vivo, 216 h. Summed up:
as §2

Series [14] deals with Mus musculus. Description: Toxicity in DBA/2 mouse allografted with mouse P388 cells assessed as change in body weight at 20 mg/kg/day, ip for 9 days compound administered through water+alcohol+acetone vehicle. The series is classed as organism-based. Set-up: route intraperitoneal. Particulars: in vivo, 216 h. In outline:
as §2

In series [15] the test system is Mus musculus. The experiment in a line: Toxicity in DBA/2 mouse allografted with mouse P388 cells assessed as change in body weight at 1.9 mg/kg/day, ip for 9 days compound administered through water+alcohol vehicle. The series is classed as organism-based. Set-up: route intraperitoneal. The settings on record: in vivo, 216 h. In outline: as §2
Series [16] has as its system P388. The experiment in a line: Antitumor activity against mouse P388 cells allografted in ip dosed DBA/2 mouse administered for 9 days. The series is classed as functional, organism-based. Summed up: as §1
Series [17] has as its system P388. Description: Antitumor activity against mouse P388 cells allografted in DBA/2 mouse assessed as host survival at 80 mg/kg/day, ip for 9 days compound administered through water+alcohol vehicle relative to control. The series is classed as functional. The settings on record: route intraperitoneal. In outline: as §3
For series [18], the system named is P388. Description: Antitumor activity against mouse P388 cells allografted in DBA/2 mouse assessed as host survival at 20 mg/kg/day, ip for 9 days compound administered through water+alcohol vehicle relative to control. The series is classed as functional. Particulars: route intraperitoneal. Summed up: as §3
Series [19] relates to Mus musculus. The experiment in a line: Toxicity in DBA/2 mouse allografted with mouse P388 cells assessed as change in body weight at 80 mg/kg/day, ip for 9 days compound administered through water+alcohol vehicle. The series is classed as organism-based. The arrangement: route intraperitoneal. The settings on record: in vivo, 216 h. Summed up: as §2
The test system of series [20] is Mus musculus. The experiment in a line: Toxicity in DBA/2 mouse allografted with mouse P388 cells assessed as change in body weight at 40 mg/kg/day, ip for 9 days compound administered through water+alcohol vehicle. The series is classed as organism-based. The arrangement: route intraperitoneal. The settings on record: in vivo, 216 h. In outline:
as §2

Series [21] has as its system P388. Description: Antitumor activity against mouse P388 cells allografted in DBA/2 mouse assessed as host survival at 40 mg/kg/day, ip for 9 days compound administered through water+alcohol vehicle relative to control. Particulars: route intraperitoneal. The series is classed as functional. Summed up: as §3
Series [22] concerns Mus musculus. Description: Toxicity in DBA/2 mouse allografted with mouse P388 cells assessed as change in body weight at 20 mg/kg/day, ip for 9 days compound administered through water+alcohol vehicle. The series is classed as organism-based. The arrangement: route intraperitoneal. Particulars: in vivo, 216 h. In outline:
as §2

For series [23], the system named is Mus musculus. The experiment in a line: Toxicity in DBA/2 mouse allografted with mouse P388 cells assessed as change in body weight at 4 mg/kg/day, ip for 9 days compound administered through saline vehicle. The series is classed as organism-based. The arrangement: route intraperitoneal. Particulars: in vivo, 216 h.
Series [24] has as its system P388. The experiment in a line: Antitumor activity against mouse P388 cells allografted in DBA/2 mouse assessed as host survival at 9 mg/kg/day, ip for 9 days compound administered through water+alcohol vehicle relative to control. The series is classed as functional. Particulars: route intraperitoneal. Summed up: as §3
For series [25], the system named is P388. Description: Antitumor activity against mouse P388 cells allografted in DBA/2 mouse assessed as host survival at 4 mg/kg/day, ip for 9 days compound administered through saline vehicle relative to control. The series is classed as functional. The settings on record: route intraperitoneal. In outline: as §3
In series [26] the test system is Mus musculus. Description: Toxicity in DBA/2 mouse allografted with mouse P388 cells assessed as change in body weight at 9 mg/kg/day, ip for 9 days compound administered through water+alcohol vehicle. The series is classed as organism-based. Set-up: route intraperitoneal. The settings on record: in vivo, 216 h.

Calls of active or inactive are those of the source. No cut-off for these calls is given here.

What is called T/C is the ratio of treated to control.

Take `C=C(CC(=O)OC)C(=O)O[C@@H]1C(OC)=C[C@]23CCCN2CCc2cc4c(cc2[C@H]13)OCO4` (single isomer, unassigned): the result in series [1] was inactive.

Regarding `COC(=O)/C(=C/C(=O)O[C@@H]1C(OC)=C[C@]23CCCN2CCc2cc4c(cc2[C@H]13)OCO4)CCC(C)C`, the Activity in series [2] was determined as 0.9 g. In addition, the T/C in [3] is on record as 131%.

For the molecule `COC(=O)/C=C/C(=O)O[C@@H]1C(OC)=C[C@]23CCCN2CCc2cc4c(cc2[C@H]13)OCO4`, the T/C in series [4] is 125%; in [6], 145%; in series [7], 134%; in series [9], 147%; in series [11], 136%; in [12] it was 134%. Also, the Activity in series [5] is listed as -0.7 g; in series [8], -1.2 g; in series [10] it was -1.5 g; in series [13], -0.9 g; in [14] it was -1 g; in [15], 0.5 g.

As to `COC(=O)/C=C(\C)C(=O)O[C@@H]1C(OC)=C[C@]23CCCN2CCc2cc4c(cc2[C@H]13)OCO4`, the outcome in series [16] was inactive.

As for `C/C=C/C=C/C(=O)O[C@@H]1C(OC)=C[C@]23CCCN2CCc2cc4c(cc2[C@H]13)OCO4`, the T/C in series [17] came to 150%; in series [18], 130%; in series [21] it was 125%. Also, the figures for the Activity in series [19], in [20] and in series [22] were 0.9 g, -1.8 g and 0.9 g, respectively.

As for `COC(=O)/C=C/C=C/C(=O)O[C@@H]1C(OC)=C[C@]23CCCN2CCc2cc4c(cc2[C@H]13)OCO4`, the result in series [16] was inactive.

In the case of `COC(=O)C[C@@](O)(CCC(C)C)C(=O)O[C@@H]1C(OC)=C[C@]23CCCN2CCc2cc4c(cc2[C@H]13)OCO4`, the figures for the Activity in series [23] and in [26] were 0.5 g and -2.2 g, respectively. The T/C was 131% in series [24] and 150% in series [25].
